Source: PubChem
HUVEC inhibit – blocks proliferation of human endothelial cells; HUVEC proliferation, CellTiter-Glo luminescence, 72 h; stronger effect = lower value; viability, % at 10 µM (by protocol); 1.1% of 86,000 active; AID 648;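 active means viability at or below 30%; inactive means viability above 30%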;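 further: 100% = median luminescence of DMSO-only cell control wells on each plate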
H69AR inhibit – blocks growth of human H69AR lung tumor cells; H69AR lung tumor viability, ATP luminescence, 72 h; stronger effect = lower value; viability, % at 10 µM; AID 598; 6% of 85,000 active;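 active means viability at or below 40%; inactive means viability above 40%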;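 further: multidrug resistant small cell line overexpressing MRP-1 efflux transporter; 100% = mean luminescence of untreated control wells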
Lung fibro prol – blocks proliferation of human lung fibroblasts | LL 47 human lung fibroblast viability, ATP luminescence; stronger effect = lower value | viability, % at 10 µM | 1.1% of 85,000 active | AID 719;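 active means viability at or below 50% in the single dose screen; inactive means viability above 50%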;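 further: compound exposure lasted 72 h before the ATP readout; 100% = median luminescence of untreated cell-only wells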
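Signal: luminescent ATP detection, CellTiter-Glo; assay system: LL 47 human lung fibroblasts; input: 1,150 cells/well; incubation: overnight cell rest, 72 h compound treatment at 37 °C; measure: % viability versus median cells-only luminescence; medium: IMEM growth medium with 15% fetal bovine serum; dosing: compound addition at 0.1% DMSO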
Jurkat tox 60K – cytotoxic compounds reducing Jurkat cell viability; Jurkat E6.1 viability, ATP luminescence, 48 h; inhibition, % at 4 µM; 1.2% of 56,000 active; AID 463;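 active means inhibition above the mean inhibition of all tested compounds plus 3 SD, cut at about 28% in these data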
* marks the source's active call; other numbers are inactive results; nt = not tested or not shown. Only some compounds are listed: those with a hit (about 6.4% of all), similar ones and a draw of the others.

SMILES	HUVEC inhibit	H69AR inhibit	Lung fibro prol	Jurkat tox 60K
O=C(NCc1cccnc1)c1noc2c1CCCC2	101.9	101.6	100.1	5.5
O=C(CC1(O)C(=O)Nc2cc(Cl)cc(Cl)c21)c1ccccc1O (configuration not stated)	nt	nt	nt	3.4
COc1ccc(Cl)cc1NC(=O)c1cnc2sccn2c1=O	77.0	50.0	67.9	-4.7
CC1=C(C(=O)Nc2ccccc2C)C(c2ccc(C)o2)n2c(s/c(=C/c3ccccc3)c2=O)=N1 (configuration not stated)	66.1	42.1	74.6	nt
O=C(c1cnn2c1NC(c1ccco1)CC2C(F)(F)F)N1CCN(c2cccc(Cl)c2)CC1 (configuration not stated)	57.7	14.0*	88.3	9.9
CCOC(=O)c1c(C)[nH]c(C)c1C(=O)CSc1nnc(-c2ccncc2)n1C	101.7	87.6	101.2	2.9
CCN(CCCNC(=O)CN(C)S(=O)(=O)c1cccc2nsnc12)c1ccccc1	92.7	89.2	100.2	0.5
COc1ccc(OC)c(S(=O)(=O)Nc2cc(OC)c(Cl)cc2OC)c1	95.8	88.1	102.0	-2.8
O=C(c1cc(C2CC2)on1)N1CCN(c2ccccc2)CC1	115.3	100.3	104.9	nt
O=C(NC1CCCCC1)C1CCC(CNS(=O)(=O)c2cccc3nsnc23)CC1 (configuration not stated)	55.9	85.1	96.5	nt
CC1=C(C(=O)Nc2cccnc2)C(c2ccc(C(C)C)cc2)n2ncnc2N1 (configuration not stated)	99.1	86.3	99.0	-8.6
Sc1oc(-c2ccccc2)cc1C=Nc1ccccc1	69.3	25.9*	102.7	nt
O=c1[nH]c(CSc2nc3ccccc3o2)nc2c1cnn2-c1ccccc1	76.6	17.6*	103.8	nt
O=S1(=O)N=C(SCCO)c2ccccc21	81.1	80.6	88.2	4.2
COC(=O)CSc1nc(-c2cccs2)ccc1C#N	99.7	36.6*	96.2	nt
CCc1c(C)nc2ncnn2c1N1CCC(C(=O)Nc2ccccc2)CC1	95.4	56.7	93.4	10.9
Cc1cccc(C)c1OCc1nnc(SCC(=O)Nc2nccs2)n1-c1ccccc1	61.8	19.7*	87.0	2.3
O=C(NCc1cccs1)c1noc2c1CCCC2	95.9	47.7	91.7	68.0*
COc1cccc(-c2nnc(NC(=O)c3ccc(S(=O)(=O)N4CCOCC4)cc3)o2)c1	14.9*	20.4*	68.8	-0.2
Cc1ccc2c(c1)c1c3n2CCCNC3CCC1 (configuration not stated)	nt	nt	nt	-1.5
CCOc1cccc(C(=O)Nc2nc(-c3ccc(S(=O)(=O)N4CCOCC4)cc3)cs2)c1	80.9	31.9*	83.0	4.0
CCCCCC/C(=N/O)c1ccccn1	28.4*	24.7*	61.4	-4.0
Cc1oc(-c2ccccc2)cc1C(=O)Nc1cccc2ccccc12	98.0	33.9*	99.5	nt
Cc1ccc(C2C(C#N)=C(N)Oc3cc4c(cc32)OCO4)cc1 (configuration not stated)	73.9	15.5*	76.1	0.9
CCCCOC(=O)n1c(=O)oc2ccccc21	75.8	59.1	100.8	1.2
SMILES	HUVEC inhibit	H69AR inhibit	Lung fibro prol	Jurkat tox 60K
CCCc1nnc2n1N=C(c1ccc(OC)c(OC)c1)CS2	84.2	78.6	73.2	-3.9
O=C(C1CCC(CNS(=O)(=O)c2cccc3nsnc23)CC1)N1CC=C(c2ccccc2)CC1 (configuration not stated)	79.8	39.3*	104.7	nt
O=c1[nH]c2cc3c(cc2cc1CN(CCc1ccccc1)Cc1nnnn1C1CCCC1)OCCO3	77.2	35.5*	96.9	-2.2
COC(=O)c1ccc(CSc2nc3c(cnn3-c3ccc(C)cc3)c(=O)[nH]2)o1	29.0*	20.1*	98.2	4.8
CCOC(=O)C1=C(C)N=c2s/c(=C\c3ccncc3)c(=O)n2C1c1ccc2c(c1)OCO2 (configuration not stated)	50.1	3.0*	70.6	nt
CC(C)c1ccc(-c2c(C#N)c(N)nc(SCC(=O)N3CCCCCC3)c2C#N)cc1	79.0	59.5	83.6	nt
c1ccc(CCNc2ncnc3c2cnn3-c2ccccc2)cc1	95.7	74.4	110.7	0.6
CCn1c(SCC(=O)N2CCOCC2)nc2oc3c(Cl)cc(Cl)cc3c(=O)c2c1=O	87.6	14.0*	87.4	3.0
CSc1nc(N2CCOCC2)c2ccccc2n1	97.5	80.9	96.5	-1.1
N=c1cc(C2(O)CCCCC2)n2c(nc3ccccc32)s1	65.0	6.8*	96.5	nt
COc1cc2nc(SCc3c(C)noc3C)n(CCC3=CCCCC3)c(=O)c2cc1OC	71.5	26.7*	86.1	-0.2
Cc1cccc(-n2ncc3c(NCc4ccccc4)ncnc32)c1	57.3	24.8*	56.8	82.7*
COc1cc2nc(SCC(=O)NC3CC3)n(CCC3=CCCCC3)c(=O)c2cc1OC	24.8*	33.6*	76.2	-3.2
O=C(CSC1=NCCN1)NC12CC3CC(CC(C3)C1)C2	89.3	15.5*	95.9	-4.7
